Results from ChEMBL document CHEMBL1795306, “Acyl derivatives of p-aminosulfonamides and dapsone as new inhibitors of the arginine methyltransferase hPRMT1” (Bioorg Med Chem, 2011).
The source made the active and inactive calls. The calls are words filed in the database; no cut-off is given here.

Experiments:
[1] = target: T1, Protein arginine N-methyltransferase 1 (Homo sapiens, UniProt Q99873); assay: Inhibition of human recombinant PRMT1-mediated arginine methylation at 50 uM using nonhistone protein Npl3 substrate by ELISA
Target sequence in this assay (Q99873 whole entry, looked up): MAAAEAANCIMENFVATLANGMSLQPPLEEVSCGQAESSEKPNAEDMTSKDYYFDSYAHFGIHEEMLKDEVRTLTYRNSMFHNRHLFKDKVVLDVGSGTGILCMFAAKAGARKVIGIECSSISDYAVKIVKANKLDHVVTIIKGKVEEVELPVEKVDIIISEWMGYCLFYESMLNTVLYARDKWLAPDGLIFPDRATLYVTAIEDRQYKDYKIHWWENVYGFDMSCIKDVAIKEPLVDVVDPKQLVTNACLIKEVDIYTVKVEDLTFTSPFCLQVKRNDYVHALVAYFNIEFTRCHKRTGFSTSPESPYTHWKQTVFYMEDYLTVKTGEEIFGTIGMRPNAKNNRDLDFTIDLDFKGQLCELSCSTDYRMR

[2] = target: T1, Protein arginine N-methyltransferase 1; assay: Inhibition of human recombinant PRMT1-mediated arginine methylation at 10 uM using nonhistone protein Npl3 substrate by ELISA
Target sequence in this assay (Q99873 whole entry, looked up): as above

[3] = target: T2, Histone-lysine N-methyltransferase SETD7 (Homo sapiens) (UniProt Q8WTS6); assay: Inhibition of methyl transferase activity of SET7/9 at 50 uM using biotinylated histone H3(1-21) substrate by In-vitro time resolved fluorescence immunosorbent methyltransferase assay
T2 sequence (whole entry): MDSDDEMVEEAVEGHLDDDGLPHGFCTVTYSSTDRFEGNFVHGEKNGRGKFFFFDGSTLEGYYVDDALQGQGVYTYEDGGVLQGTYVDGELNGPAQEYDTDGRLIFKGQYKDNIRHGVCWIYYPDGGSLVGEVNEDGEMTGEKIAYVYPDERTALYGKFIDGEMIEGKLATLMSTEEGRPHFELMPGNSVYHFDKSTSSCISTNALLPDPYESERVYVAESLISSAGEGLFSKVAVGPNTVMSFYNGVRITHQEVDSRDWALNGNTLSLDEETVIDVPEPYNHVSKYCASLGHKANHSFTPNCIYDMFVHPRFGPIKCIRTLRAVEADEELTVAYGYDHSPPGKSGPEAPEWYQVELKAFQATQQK
How it was run: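 Biotinylated human histone H3 peptide (aa 1-21, 20 pmol/well) bound to streptavidin plates. Recombinant human GST-Set7/9 preincubated with inhibitor (DMSO) 10 min at 30 °C, then transferred to wells; reaction started with SAM. Methylation detected with rabbit anti-methyl H3K4 antibody and europium-labelled anti-rabbit IgG, read by time-resolved fluorescence (340/615 nm) after enhancement solution.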

[4] = target: T1, Protein arginine N-methyltransferase 1; assay: Inhibition of human recombinant PRMT1-mediated arginine methylation using nonhistone protein Npl3 substrate by ELISA
Target sequence in this assay (Q99873 whole entry): as the sequence (Q99873 whole entry, looked up) above

LNCaP [5] = assay: Inhibition of thymidine kinase promoter dependent transcription in human LNCAP cells at 1 uM by androgen-nondependent thymidine kinase-luciferase reporter gene assay; assay type: functional, cell-based
How it was run: (§1)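 LNCaP cells (2×10^5) grown in RPMI1640/10% FCS, switched to phenol-red-free RPMI1640 with 10% double-stripped FCS, transfected with 500 ng MMTV-Luc (androgen-driven) or TK-Luc (androgen-independent) reporter per well. Six hours later inhibitor or DMSO added, then overnight with or without 10^-10 M R1881; luciferase read. Three experiments in duplicate, mean + SD (n = 6).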

[6] = target: T3, Histone-arginine methyltransferase CARM1 (Mus musculus) (UniProt Q9WVG6); assay: Inhibition of mouse FLAG-tagged CARM1-mediated arginine methylation using histone H3(1-31) and [14C]-SAM at 0.01 to 2 mM
T3 sequence (whole entry): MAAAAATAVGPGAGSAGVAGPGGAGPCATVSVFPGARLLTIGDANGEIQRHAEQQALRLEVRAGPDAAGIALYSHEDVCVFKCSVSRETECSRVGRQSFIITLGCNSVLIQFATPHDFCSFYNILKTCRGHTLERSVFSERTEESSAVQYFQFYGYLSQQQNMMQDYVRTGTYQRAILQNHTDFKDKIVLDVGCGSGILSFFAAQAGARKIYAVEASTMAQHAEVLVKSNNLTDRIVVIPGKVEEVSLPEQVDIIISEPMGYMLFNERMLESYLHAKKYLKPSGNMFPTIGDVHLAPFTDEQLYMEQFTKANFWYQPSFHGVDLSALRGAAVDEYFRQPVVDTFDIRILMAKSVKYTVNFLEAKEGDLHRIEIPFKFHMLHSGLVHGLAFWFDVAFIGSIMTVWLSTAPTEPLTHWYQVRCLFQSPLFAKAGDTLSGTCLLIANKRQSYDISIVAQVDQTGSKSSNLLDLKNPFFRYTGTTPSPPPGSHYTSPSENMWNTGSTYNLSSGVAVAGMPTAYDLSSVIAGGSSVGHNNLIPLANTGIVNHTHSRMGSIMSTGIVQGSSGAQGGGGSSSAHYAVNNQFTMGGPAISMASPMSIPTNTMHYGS
How it was run: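 Flag-CARM1 (mouse, baculovirus-expressed, 250 nM) with 20 μM recombinant histone H3 and 10 μg/mL BSA in 50 mM Tris-HCl, 0.2 M NaCl, 0.5 mM DTT, pH 8.0, preincubated with inhibitor (0.01–2 mM) 30 min at room temperature, centrifuged; started with 10 μM ¹⁴C-SAM, 15 min at 25 °C. SDS-PAGE, phosphorimager quantitation of H3 radioactivity.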

LNCaP [7] = assay: Inhibition of androgen dependent GREB1 gene transcription in human LNCAP cells by RT-PCR preincubated for 10 mins before 1 nM synthetic androgen R1881 addition; assay type: functional, cell-based
How it was run: (§2)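 LNCaP cells washed with PBS, starved 24 h in phenol-red-free RPMI1640 with 0.5% double-stripped FCS, then treated with inhibitor or DMSO vehicle; 10 min later stimulated overnight with or without 10⁻⁹ M R1881. DNase I-treated Trizol RNA reverse transcribed; target mRNA quantified by SYBR green I quantitative PCR with ROX passive reference.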

LNCaP [8] = assay: Inhibition of androgen dependent ELK4 gene transcription in human LNCAP cells by RT-PCR preincubated for 10 mins before 1 nM synthetic androgen R1881 addition; assay type: functional, cell-based; how it was run: as §2
[9] = Growth inhibition of human MCF7a cells by MTS assay; assay type: functional
LNCaP [10] = assay: Inhibition of thymidine kinase promoter dependent transcription in human LNCAP cells at 10 uM by androgen-nondependent thymidine kinase-luciferase reporter gene assay; assay type: functional, cell-based; how it was run: as §1
LNCaP [11] = assay: Inhibition of androgen-independent GAPDH gene transcription in human LNCAP cells by RT-PCR preincubated for 10 mins before 1 nM synthetic androgen R1881 addition; assay type: functional, cell-based; how it was run: as §2
LNCaP [12] = assay: Inhibition of androgen dependent […] gene transcription in human LNCAP cells by RT-PCR preincubated for 10 mins before 1 nM synthetic androgen R1881 addition; assay type: functional, cell-based; how it was run: as §2
LNCaP [13] = assay: Inhibition of androgen dependent MAF gene transcription in human LNCAP cells by RT-PCR preincubated for 10 mins before 1 nM synthetic androgen R1881 addition; assay type: functional, cell-based; how it was run: as §2
LNCaP [14] = assay: Inhibition of androgen dependent CXCR4 gene transcription in human LNCAP cells by RT-PCR preincubated for 10 mins before 1 nM synthetic androgen R1881 addition; assay type: functional, cell-based; how it was run: as §2
LNCaP [15] = assay: Inhibition of androgen dependent MAK gene transcription in human LNCAP cells by RT-PCR preincubated for 10 mins before 1 nM synthetic androgen R1881 addition; assay type: functional, cell-based; how it was run: as §2
LNCaP [16] = assay: Inhibition of androgen dependent NKX3.1 gene transcription in human LNCAP cells by RT-PCR preincubated for 10 mins before 1 nM synthetic androgen R1881 addition; assay type: functional, cell-based; how it was run: as §2
LNCaP [17] = assay: Inhibition of androgen dependent TMPRSS2 gene transcription in human LNCAP cells by RT-PCR preincubated for 10 mins before 1 nM synthetic androgen R1881 addition; assay type: functional, cell-based; how it was run: as §2
LNCaP [18] = assay: Inhibition of androgen dependent PER1 gene transcription in human LNCAP cells by RT-PCR preincubated for 10 mins before 1 nM synthetic androgen R1881 addition; assay type: functional, cell-based; how it was run: as §2
LNCaP [19] = assay: Inhibition of androgen dependent transcription in human LNCAP cells assessed as blockade of R1881-induced transcription at 1 to 25 uM by androgen derived MMTV-luciferase reporter gene assay; assay type: functional, cell-based; how it was run: as §1
LNCaP [20] = assay: Inhibition of androgen dependent IGF1-R gene transcription in human LNCAP cells by RT-PCR preincubated for 10 mins before 1 nM synthetic androgen R1881 addition; assay type: functional, cell-based; how it was run: as §2
LNCaP [21] = assay: Growth inhibition of human LNCAP cells by MTS assay; assay type: functional
LNCaP [22] = assay: Inhibition of androgen dependent FKBP5 gene transcription in human LNCAP cells by RT-PCR preincubated for 10 mins before 1 nM synthetic androgen R1881 addition; assay type: functional, cell-based; how it was run: as §2
LNCaP [23] = assay: Inhibition of androgen dependent transcription in human LNCAP cells assessed as blockade of R1881-induced transcription at 25 uM by androgen derived MMTV-luciferase reporter gene assay; assay type: functional, cell-based; how it was run: as §1

Row | SMILES | inhibition [1] [%] | inhibition [2] [%] | also measured
1 | CC(NC(=O)c1ccc(N)cc1)c1ccccc1 (configuration not stated) | 34 |  | 
2 | Nc1ccc(S(=O)(=O)NCc2ccc(Cl)cc2)cc1 | < 5 |  | 
3 | CCCC(=O)Nc1ccc(S(=O)(=O)c2ccc(NC(=O)CCC)cc2)cc1 | 44.1 | 14.7 | 
4 | O=S(=O)(NCCc1ccccc1)c1ccc(Cl)cc1 | < 5 |  | 
5 | COc1ccc(CNS(=O)(=O)c2ccc(N)cc2)cc1 | 19 | 12 | 
6 | O=C(Cc1ccccc1)Nc1ccc(S(=O)(=O)c2ccc(NC(=O)Cc3ccccc3)cc2)cc1 |  |  | inhibition [3]: 31%
7 | CC(NS(=O)(=O)c1ccc(N)cc1)c1ccccc1 (configuration not stated) | 40 | 28 | 
8 | Nc1ccc(S(=O)(=O)NCc2ccccn2)cc1 |  |  | IC50 [4]: 70.7 µM; inhibition [3]: 14%
9 | Nc1ccc(C(=O)NCc2ccccc2)cc1 | 47 |  | 
10 | CCC(=O)Nc1ccc(S(=O)(=O)c2ccc(NC(=O)CC)cc2)cc1 | < 5 |  | 
11 | Nc1ccc(S(=O)(=O)NCc2ccccc2)cc1 | 28 | 22 | 
12 | Nc1ccc(S(=O)(=O)NCCc2ccc(O)cc2)cc1 | 37 | 30 | 
13 | O=C(CCl)Nc1ccc(S(=O)(=O)c2ccc(NC(=O)CCl)cc2)cc1 |  |  | IC50 [4]: 1.5 µM; inhibition (LNCaP [5]): inactive; inhibition [6]: inactive; inhibition (LNCaP [7]): Active; inhibition (LNCaP [8]): Active; GI50 [9]: 1.97 µM; inhibition (LNCaP [10]): inactive; inhibition (LNCaP [11]): inactive; inhibition (LNCaP [12]): Active; inhibition (LNCaP [13]): Active; inhibition [3]: < 5%; inhibition (LNCaP [14]): Active; inhibition (LNCaP [15]): Active; inhibition (LNCaP [16]): Active; inhibition (LNCaP [17]): Active; inhibition (LNCaP [18]): Active; inhibition (LNCaP [19]): Active; inhibition (LNCaP [20]): Active; GI50 (LNCaP [21]): 4.49 µM; inhibition (LNCaP [22]): Active
14 | Nc1ccc(S(=O)(=O)NCCc2ccc(Cl)cc2)cc1 | < 5 |  | 
15 | O=C(Nc1ccc(S(=O)(=O)NCCc2ccccc2)cc1)c1ccc(Cl)c(Cl)c1 |  |  | GI50 [9]: 52.2 µM; inhibition [3]: 37%; inhibition (LNCaP [23]): Active
16 | O=S(=O)(NCCc1ccccc1)c1ccc(NS(=O)(=O)c2ccc(Cl)cc2)cc1 |  |  | IC50 [4]: 5 µM; inhibition [6]: inactive; inhibition [3]: 58%

Further lines, with some results ahead:

Row | inhibition [1] [%] | inhibition [2] [%] | SMILES | also measured
17 | 70.6 | 23.5 | CCC(=O)Nc1ccc(S(=O)(=O)c2ccc(N)cc2)cc1 | 
18 | 10 | < 5 | O=C(Cc1ccccc1)Nc1ccc(S(=O)(=O)NCCc2ccccc2)cc1 | 
19 | 42 | 39 | O=C(Nc1ccc(S(=O)(=O)NCCc2ccccc2)cc1)c1ccc(-c2ccccc2)cc1 | 
20 | 41 | 23 | O=C(Nc1ccc(S(=O)(=O)NCCc2ccccc2)cc1)c1ccc(Br)cc1 | 
21 | 20 | 15 | O=C(Nc1ccc(S(=O)(=O)NCCc2ccccc2)cc1)c1ccccc1 | 
22 | 41.2 | 35.3 | Nc1ccc(S(=O)(=O)c2ccc(NC(=O)Cc3ccccc3)cc2)cc1 | inhibition [3]: < 5%
23 | 13.6 | < 5 | Nc1ccc(S(=O)(=O)c2ccc(NC(=O)NCc3ccccc3)cc2)cc1 | 
24 | 40 | 40 | Nc1ccc(C(=O)Nc2ccc(S(=O)(=O)NCCc3ccccc3)cc2)cc1 | 
